Assay results taken from ChEMBL document CHEMBL1154095, “Separation of alpha-glucosidase-inhibitory and liver X receptor-antagonistic activities of phenethylphenyl phthalimide analogs and generation of LXRalpha-selective antagonists” (Bioorg Med Chem, 2009).

Target: not listed separately
Assay: Inhibition of Saccharomyces sp. alpha-glucosidase assessed as p-nitrophenol release
In short: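 Yeast alpha-glucosidase at 0.2 mU/mL in 10 mM phosphate buffer pH 7.0 was preincubated with compound (1% v/v DMSO final) for 10 min at 37 °C. pNPG substrate (final 0.2 mM) was then added and incubated 10 min at 37 °C. The reaction was basified with Na2CO3, and released p-nitrophenol was read at A405. Triplicates, repeated at least twice, normalized averages, IC50.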

SMILES	IC50
O=C1c2c(Cl)c(Cl)c(Cl)c(Cl)c2C(=O)N1c1ccc(CCc2ccc(O)c(O)c2)cc1	> 100 µM
O=C1c2ccccc2C(=O)N1c1cccc(CCc2ccc(O)c(O)c2)c1	38 µM
COc1ccc(/C=C/c2ccc(N3C(=O)c4c(Cl)c(Cl)c(Cl)c(Cl)c4C3=O)cc2)cc1OC	40 µM
O=C1c2c(Cl)c(Cl)c(Cl)c(Cl)c2C(=O)N1c1ccc(/C=C/c2ccccc2)cc1	21 µM
O=C1c2ccccc2C(=O)N1c1ccccc1CCc1ccc(O)c(O)c1	> 100 µM
O=C1c2c(Cl)c(Cl)c(Cl)c(Cl)c2C(=O)N1c1ccccc1CCc1ccc(O)c(O)c1	20 µM
COc1cccc(CCc2ccc(N3C(=O)c4c(Cl)c(Cl)c(Cl)c(Cl)c4C3=O)cc2)c1	65 µM
O=C1c2ccccc2C(=O)N1c1ccc(CCc2ccccc2)cc1	> 100 µM
COc1ccc(CCc2ccc(N3C(=O)c4c(Cl)c(Cl)c(Cl)c(Cl)c4C3=O)cc2)cc1	> 100 µM
COc1cccc(CCc2ccc(N3C(=O)c4ccccc4C3=O)cc2)c1	> 100 µM
O=C1c2ccccc2C(=O)N1c1ccccc1CCc1ccccc1	16.2 µM
COc1ccc(CCc2cccc(N3C(=O)c4c(Cl)c(Cl)c(Cl)c(Cl)c4C3=O)c2)cc1OC	83 µM
COc1ccc(CCc2ccccc2N2C(=O)c3c(Cl)c(Cl)c(Cl)c(Cl)c3C2=O)cc1OC	> 100 µM
O=C1c2c(Cl)c(Cl)c(Cl)c(Cl)c2C(=O)N1c1cccc(CCc2ccc(O)c(O)c2)c1	23 µM
COc1ccc(CCc2ccc(N3C(=O)c4ccccc4C3=O)cc2)cc1OC	> 100 µM
O=C1c2c(Cl)c(Cl)c(Cl)c(Cl)c2C(=O)N1c1cccc(CCc2ccc(O)cc2)c1	> 100 µM
O=C1c2ccccc2C(=O)N1c1ccc(CCc2ccc(O)c(O)c2)cc1	> 100 µM
O=C1c2c(Cl)c(Cl)c(Cl)c(Cl)c2C(=O)N1c1ccc(CCc2cccc(O)c2)cc1	21 µM
COc1ccc(/C=C/c2cccc(N3C(=O)c4c(Cl)c(Cl)c(Cl)c(Cl)c4C3=O)c2)cc1OC	27 µM

Target: Liver X receptor (LXR alpha AND LXR beta) (Homo sapiens) (UniProt Q13133+P55055)
Assay: Selectivity ratio of IC50 for human LXRbeta over IC50 for human LXRalpha
Type: protein assay

SMILES	Selectivity ratio
c1cc2cc(c1)Oc1ccc(cc1)CCc1ccccc1-c1ccc(cc1)CC2	11

Target: T1, Oxysterols receptor LXR-alpha (Homo sapiens, UniProt Q13133)
T1 sequence (Q13133 whole entry): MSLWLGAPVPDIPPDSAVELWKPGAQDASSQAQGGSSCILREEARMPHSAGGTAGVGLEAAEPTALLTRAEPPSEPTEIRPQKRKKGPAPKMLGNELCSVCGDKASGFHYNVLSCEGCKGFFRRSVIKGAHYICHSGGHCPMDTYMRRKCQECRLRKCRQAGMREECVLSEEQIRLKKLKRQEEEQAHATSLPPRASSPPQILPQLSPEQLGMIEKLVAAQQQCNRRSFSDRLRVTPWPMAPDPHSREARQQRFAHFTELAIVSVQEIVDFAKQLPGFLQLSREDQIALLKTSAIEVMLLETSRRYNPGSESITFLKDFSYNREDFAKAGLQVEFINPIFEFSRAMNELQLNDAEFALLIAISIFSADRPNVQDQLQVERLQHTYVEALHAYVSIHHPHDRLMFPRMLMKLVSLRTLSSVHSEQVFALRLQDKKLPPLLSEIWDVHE
Assay: Antagonist activity at human LXRalpha expressed in HEK293 cells assessed as inhibition of beta-galactosidase activity by luciferase reporter gene assay
Type: functional, cell-based

SMILES	IC50
O=C1c2c(Cl)c(Cl)c(Cl)c(Cl)c2C(=O)N1c1ccc(CCc2ccc(O)c(O)c2)cc1	5.1 µM
O=C1c2ccccc2C(=O)N1c1cccc(CCc2ccc(O)c(O)c2)c1	6.1 µM
COc1ccc(/C=C/c2ccc(N3C(=O)c4c(Cl)c(Cl)c(Cl)c(Cl)c4C3=O)cc2)cc1OC	> 20 µM
O=C1c2c(Cl)c(Cl)c(Cl)c(Cl)c2C(=O)N1c1ccc(/C=C/c2ccccc2)cc1	> 30 µM
O=C1c2ccccc2C(=O)N1c1ccccc1CCc1ccc(O)c(O)c1	9.8 µM
O=C1c2c(Cl)c(Cl)c(Cl)c(Cl)c2C(=O)N1c1ccccc1CCc1ccc(O)c(O)c1	15 µM
COc1cccc(CCc2ccc(N3C(=O)c4c(Cl)c(Cl)c(Cl)c(Cl)c4C3=O)cc2)c1	6.9 µM
COc1ccc(CCc2ccc(N3C(=O)c4c(Cl)c(Cl)c(Cl)c(Cl)c4C3=O)cc2)cc1	8.8 µM
COc1cccc(CCc2ccc(N3C(=O)c4ccccc4C3=O)cc2)c1	2.4 µM
COc1ccc(CCc2cccc(N3C(=O)c4c(Cl)c(Cl)c(Cl)c(Cl)c4C3=O)c2)cc1OC	> 30 µM
COc1ccc(CCc2ccccc2N2C(=O)c3c(Cl)c(Cl)c(Cl)c(Cl)c3C2=O)cc1OC	6.1 µM
O=C1c2c(Cl)c(Cl)c(Cl)c(Cl)c2C(=O)N1c1cccc(CCc2ccc(O)c(O)c2)c1	6.3 µM
COc1ccc(CCc2ccc(N3C(=O)c4ccccc4C3=O)cc2)cc1OC	4.8 µM
O=C1c2c(Cl)c(Cl)c(Cl)c(Cl)c2C(=O)N1c1cccc(CCc2ccc(O)cc2)c1	3.7 µM
O=C1c2ccccc2C(=O)N1c1ccc(CCc2ccc(O)c(O)c2)cc1	1.7 µM
O=C1c2c(Cl)c(Cl)c(Cl)c(Cl)c2C(=O)N1c1ccc(CCc2cccc(O)c2)cc1	3.9 µM
COc1ccc(/C=C/c2cccc(N3C(=O)c4c(Cl)c(Cl)c(Cl)c(Cl)c4C3=O)c2)cc1OC	> 30 µM

Target: T2, Oxysterols receptor LXR-beta (Homo sapiens, UniProt P55055)
T2 sequence (P55055 whole entry): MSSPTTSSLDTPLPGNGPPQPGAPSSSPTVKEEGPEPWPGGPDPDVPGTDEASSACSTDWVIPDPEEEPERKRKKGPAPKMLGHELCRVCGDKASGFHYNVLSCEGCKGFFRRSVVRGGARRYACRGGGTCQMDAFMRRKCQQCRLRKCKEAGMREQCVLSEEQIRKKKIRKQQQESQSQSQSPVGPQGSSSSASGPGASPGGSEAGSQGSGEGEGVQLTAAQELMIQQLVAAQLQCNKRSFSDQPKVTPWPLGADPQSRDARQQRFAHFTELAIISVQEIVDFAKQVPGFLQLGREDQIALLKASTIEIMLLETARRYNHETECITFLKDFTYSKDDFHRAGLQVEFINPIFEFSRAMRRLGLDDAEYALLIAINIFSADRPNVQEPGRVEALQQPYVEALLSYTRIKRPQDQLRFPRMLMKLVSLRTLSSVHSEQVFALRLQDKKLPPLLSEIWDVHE
Assay: Antagonist activity at human LXRbeta expressed in HEK293 cells assessed as inhibition of beta-galactosidase activity by luciferase reporter gene assay
Type: functional, cell-based

SMILES	IC50
O=C1c2c(Cl)c(Cl)c(Cl)c(Cl)c2C(=O)N1c1ccc(CCc2ccc(O)c(O)c2)cc1	> 30 µM
O=C1c2ccccc2C(=O)N1c1cccc(CCc2ccc(O)c(O)c2)c1	7.6 µM
COc1ccc(/C=C/c2ccc(N3C(=O)c4c(Cl)c(Cl)c(Cl)c(Cl)c4C3=O)cc2)cc1OC	14 µM
O=C1c2c(Cl)c(Cl)c(Cl)c(Cl)c2C(=O)N1c1ccc(/C=C/c2ccccc2)cc1	> 30 µM
O=C1c2ccccc2C(=O)N1c1ccccc1CCc1ccc(O)c(O)c1	> 30 µM
O=C1c2c(Cl)c(Cl)c(Cl)c(Cl)c2C(=O)N1c1ccccc1CCc1ccc(O)c(O)c1	17 µM
COc1cccc(CCc2ccc(N3C(=O)c4c(Cl)c(Cl)c(Cl)c(Cl)c4C3=O)cc2)c1	> 30 µM
COc1ccc(CCc2ccc(N3C(=O)c4c(Cl)c(Cl)c(Cl)c(Cl)c4C3=O)cc2)cc1	> 30 µM
COc1cccc(CCc2ccc(N3C(=O)c4ccccc4C3=O)cc2)c1	3.5 µM
COc1ccc(CCc2cccc(N3C(=O)c4c(Cl)c(Cl)c(Cl)c(Cl)c4C3=O)c2)cc1OC	> 30 µM
COc1ccc(CCc2ccccc2N2C(=O)c3c(Cl)c(Cl)c(Cl)c(Cl)c3C2=O)cc1OC	7.7 µM
O=C1c2c(Cl)c(Cl)c(Cl)c(Cl)c2C(=O)N1c1cccc(CCc2ccc(O)c(O)c2)c1	21 µM
COc1ccc(CCc2ccc(N3C(=O)c4ccccc4C3=O)cc2)cc1OC	4.3 µM
O=C1c2c(Cl)c(Cl)c(Cl)c(Cl)c2C(=O)N1c1cccc(CCc2ccc(O)cc2)c1	> 30 µM
O=C1c2ccccc2C(=O)N1c1ccc(CCc2ccc(O)c(O)c2)cc1	> 3 µM
O=C1c2c(Cl)c(Cl)c(Cl)c(Cl)c2C(=O)N1c1ccc(CCc2cccc(O)c2)cc1	> 30 µM
COc1ccc(/C=C/c2cccc(N3C(=O)c4c(Cl)c(Cl)c(Cl)c(Cl)c4C3=O)c2)cc1OC	> 30 µM
